Laboratory results as given in ChEMBL document CHEMBL2046352, “Discovery of novel 5-(ethyl or hydroxymethyl) analogs of 2'-'up' fluoro (or hydroxyl) pyrimidine nucleosides as a new class of Mycobacterium tuberculosis, Mycobacterium bovis and Mycobacterium avium inhibitors” (Bioorg Med Chem, 2012).
Active and inactive are the calls of the source. No cut-off for these calls is given here.

How the values were obtained:
[1] = test system: Mycobacterium tuberculosis; assay: Antimycobacterial activity against Mycobacterium tuberculosis H37Ra assessed as inhibition of microbial growth at 0.5 ug/ml incubated for 6 days by MABA method; format: functional; settings: 144 h, read-out: GI
In short: (§1)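 Microplate alamar blue assay in 7H9GC medium. Compounds dissolved in DMSO at 10 mg/mL (stock), diluted to 100, 50, 25, 10, 5, 1 and 0.5 ug/mL, each in triplicate. Frozen inoculum added at final 2.5 x 10^5 CFU/mL. Bacteria-alone and medium-alone control wells. Read by colour change and fluorescence. % inhibition = (test − M bkg)/(B − M bkg) x 100, mean of two experiments. MIC50 = lowest concentration giving ≥50% inhibition.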

[2] = test system: Mycobacterium tuberculosis; assay: Antimycobacterial activity against Mycobacterium tuberculosis H37Rv assessed as inhibition of microbial growth at 2 ug/ml by radiometric-BACTEC assay; format: functional, organism-based
Mycobacterium avium [3] = assay: Antimycobacterial activity against Mycobacterium avium ATCC 25291 assessed as inhibition of microbial growth at 2 ug/ml incubated for 6 days by MABA method; format: functional, Mycobacterium avium subsp. avium ATCC 25291; settings: ATCC 25291, 144 h, read-out: GI
[4] = test system: Mycobacterium tuberculosis; assay: Antimycobacterial activity against Mycobacterium tuberculosis H37Ra assessed as inhibition of microbial growth at 0.5 to 100 ug/ml incubated for 6 days by MABA method; format: functional; in short: as §1
[5] = Toxicity against human HuH7 cells after 2 days by XTT assay; format: cell-based, Huh-7
In short: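 Huh-7 hepatoma cells seeded at 2 x 10^4/well, allowed to attach 6–8 h, then exposed to 200, 100, 50, 10 and 1 ug/mL with a DMSO control for two days at 37 °C. Viability by XTT, 4 h at 37 °C, absorbance 450–500 nm.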

[6] = Toxicity against human HuH7 cells after 2 days by [3H]thymidine incorporation assay; format: cell-based, Huh-7
In short: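 Huh-7 cells plated at 1 x 10^4/well and exposed in triplicate to 200, 100, 50, 10 and 1 ug/mL with a DMSO control for two days at 37 °C. Pulsed with 0.5 uCi/well [3H]-thymidine for 12–18 h, harvested onto filters, incorporation counted by liquid scintillation.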

Mycobacterium avium [7] = assay: Antimycobacterial activity against Mycobacterium avium ATCC 25291 assessed as inhibition of microbial growth at 0.5 to 100 ug/ml incubated for 6 days by MABA method; format: functional, Mycobacterium avium subsp. avium ATCC 25291; in short: as §1
[8] = test system: Mycobacterium tuberculosis; assay: Antimycobacterial activity against Mycobacterium tuberculosis H37Ra assessed as inhibition of microbial growth at 100 ug/ml incubated for 6 days by MABA method; format: functional; settings: 144 h, read-out: GI; in short: as §1
[9] = test system: Mycobacterium tuberculosis; assay: Antimycobacterial activity against Mycobacterium tuberculosis H37Ra assessed as inhibition of microbial growth at 50 ug/ml incubated for 6 days by MABA method; format: functional; settings: 144 h, read-out: GI; in short: as §1
Mycobacterium avium [10] = assay: Antimycobacterial activity against Mycobacterium avium ATCC 25291 assessed as inhibition of microbial growth at 100 ug/ml incubated for 6 days by MABA method; format: functional, Mycobacterium avium subsp. avium ATCC 25291; settings: ATCC 25291, 144 h, read-out: GI; in short: as §1
Mycobacterium avium [11] = assay: Antimycobacterial activity against Mycobacterium avium ATCC 25291 assessed as inhibition of microbial growth at 50 ug/ml incubated for 6 days by MABA method; format: functional, Mycobacterium avium subsp. avium ATCC 25291; settings: ATCC 25291, 144 h, read-out: GI; in short: as §1
[12] = test system: Mycobacterium tuberculosis; assay: Antimycobacterial activity against Mycobacterium tuberculosis H37Ra assessed as inhibition of microbial growth incubated for 6 days by MABA method; format: functional; settings: 144 h; in short: as §1
[13] = test system: Mycobacterium tuberculosis; assay: Antimycobacterial activity against Mycobacterium tuberculosis H37Ra assessed as inhibition of microbial growth at 0.1 ug/ml incubated for 6 days by MABA method; format: functional; settings: 144 h, read-out: GI
[14] = test system: Mycobacterium tuberculosis; assay: Antimycobacterial activity against Mycobacterium tuberculosis H37Rv assessed as inhibition of microbial growth at 1 ug/ml by radiometric-BACTEC assay; format: functional; settings: read-out: GI
[15] = test system: Mycobacterium tuberculosis; assay: Antimycobacterial activity against Mycobacterium tuberculosis H37Ra assessed as inhibition of microbial growth at 15 to 20 ug/ml incubated for 6 days by MABA method; format: functional
[16] = test system: Mycobacterium tuberculosis; assay: Antimycobacterial activity against Mycobacterium tuberculosis H37Ra assessed as inhibition of microbial growth at 5 ug/ml incubated for 6 days by MABA method; format: functional; settings: 144 h, read-out: GI; in short: as §1
[17] = test system: Mycobacterium tuberculosis; assay: Antimycobacterial activity against Mycobacterium tuberculosis H37Ra assessed as inhibition of microbial growth at 10 ug/ml incubated for 6 days by MABA method; format: functional; settings: 144 h, read-out: GI; in short: as §1
Mycobacterium avium [18] = assay: Antimycobacterial activity against Mycobacterium avium ATCC 25291 assessed as inhibition of microbial growth incubated for 6 days by MABA method; format: functional, Mycobacterium avium subsp. avium ATCC 25291; settings: ATCC 25291, 144 h; in short: as §1
Mycobacterium avium [19] = assay: Antimycobacterial activity against Mycobacterium avium ATCC 25291 assessed as inhibition of microbial growth at 10 ug/ml incubated for 6 days by MABA method; format: functional, Mycobacterium avium subsp. avium ATCC 25291; settings: ATCC 25291, 144 h, read-out: GI; in short: as §1
[20] = test system: Mycobacterium tuberculosis; assay: Potency index, ratio of MIC50 for cycloserine to MIC50 for compound against Mycobacterium tuberculosis H37Ra incubated for 6 days by MABA method; format: functional
[21] = test system: Mycobacterium tuberculosis; assay: Antimycobacterial activity against Mycobacterium tuberculosis H37Rv assessed as inhibition of microbial growth by radiometric-BACTEC assay; format: functional

| SMILES | CC50 at 48 h [5] [µg/mL] | CC50 at 48 h [6] [µg/mL] | growth inhibition (GI) (Mycobacterium avium [7]) [%] | inhibition of growth at 100 µg/mL [8] [%] | inhibition of growth at 50 µg/mL [9] [%] | inhibition of growth at 100 µg/mL (Mycobacterium avium [10]) [%] | MIC50 [12] [µg/mL] | other results |
| --- | --- | --- | --- | --- | --- | --- | --- | --- |
| CO[C@H]1/C=C/O[C@@]2(C)Oc3c(C)c(O)c4c(O)c(c(/C=N/N5CCN(C)CC5)c(O)c4c3C2=O)NC(=O)/C(C)=C\C=C\[C@H](C)[C@H](O)[C@@H](C)[C@@H](O)[C@@H](C)[C@H](OC(C)=O)[C@@H]1C [RIFAMPIN] |  |  |  |  |  |  |  | inhibition of growth at 0.5 µg/mL [1]: 100%; growth inhibition (GI) [2]: inactive; inhibition of growth at 2 µg/mL (Mycobacterium avium [3]): 90% |
| CCc1cn([C@H]2O[C@@H](CO)[C@H](O)[C@H]2F)c(=O)[nH]c1=O (single isomer, unassigned) | > 100 | > 100 | 0 |  |  |  |  | growth inhibition (GI) [4]: 0% |
| CCc1cn([C@@H]2O[C@H](CO)[C@@H](N=[N+]=[N-])[C@@H]2F)c(=O)[nH]c1=O | > 100 | > 100 | 0 |  |  |  |  | growth inhibition (GI) [4]: 0% |
| O=c1[nH]c(=O)n([C@@H]2O[C@H](CO)[C@@H](O)[C@@H]2O)cc1CO | > 100 | > 100 | 0 |  |  |  |  | growth inhibition (GI) [4]: 0% |
| CCc1cn([C@@H]2O[C@H](COC(C)=O)[C@@H](OC(C)=O)[C@@H]2F)c(=O)[nH]c1=O | > 100 | > 100 |  | 68 | 55 | 35 |  |  |
| CCc1cn2c(nc1=O)O[C@@H]1[C@H](F)[C@H]2O[C@@H]1CO | > 100 | > 100 |  | 25 | 25 | 50 |  | inhibition of growth at 50 µg/mL (Mycobacterium avium [11]): 25% |
| CCc1cn([C@@H]2O[C@H](CO)[C@@H](O)[C@@H]2F)c(=O)nc1N | > 100 | > 100 | 0 | 50 |  |  | 100 |  |
| NNC(=O)c1ccncc1 [ISONIAZID] |  |  |  |  |  |  |  | inhibition of growth at 0.1 µg/mL [13]: 10%; inhibition of growth at 1 µg/mL [14]: 100% |
| CCc1cn([C@@H]2O[C@H](CO)C[C@@H]2F)c(=O)[nH]c1=O | > 100 | > 100 |  | 25 |  | 25 |  |  |
| N[C@@H]1CONC1=O [CYCLOSERINE] |  |  |  | 100 | 100 |  | 5 | growth inhibition (GI) [15]: 80%; inhibition of growth at 5 µg/mL [16]: 50%; inhibition of growth at 10 µg/mL [17]: 60% |
| CC[C@H]1OC(=O)[C@H](C)[C@@H](O[C@H]2C[C@@](C)(OC)[C@@H](O)[C@H](C)O2)[C@H](C)[C@@H](O[C@@H]2O[C@H](C)C[C@H](N(C)C)[C@H]2O)[C@](C)(OC)C[C@@H](C)C(=O)[C@H](C)[C@@H](O)[C@]1(C)O [CLARITHROMYCIN] |  |  |  |  |  |  |  | inhibition of growth at 2 µg/mL (Mycobacterium avium [3]): 100% |
| CCc1cn([C@@H]2O[C@H](CO)[C@@H](Br)[C@@H]2F)c(=O)[nH]c1=O | > 100 | > 100 | 0 | 78 | 65 |  | 5 | inhibition of growth at 5 µg/mL [16]: 50%; inhibition of growth at 10 µg/mL [17]: 56% |
| O=c1[nH]c(=S)c(CO)cn1[C@@H]1O[C@H](CO)[C@@H](O)[C@@H]1O | > 100 | > 100 |  | 100 | 100 | 73 | 0.5 | inhibition of growth at 0.5 µg/mL [1]: 50%; inhibition of growth at 50 µg/mL (Mycobacterium avium [11]): 58%; MIC50 (Mycobacterium avium [18]): 10 µg/mL; inhibition of growth at 10 µg/mL (Mycobacterium avium [19]): 50%; inhibition of growth at 5 µg/mL [16]: 70%; Ratio [20]: 10; MIC50 [21]: 1 µg/mL; inhibition of growth at 10 µg/mL [17]: 90% |
| CCc1cn([C@@H]2O[C@H](CO)[C@@H](O)[C@@H]2F)c(=O)[nH]c1=S | > 100 | > 100 |  | 60 | 50 | 35 | 50 | inhibition of growth at 50 µg/mL (Mycobacterium avium [11]): 25% |
| COCc1cn([C@@H]2O[C@H](CO)[C@@H](O)[C@@H]2O)c(=O)nc1N | > 100 | > 100 |  | 80 | 60 | 20 |  | inhibition of growth at 10 µg/mL [17]: 50% |
